Activity calls are given as the source filed them. No cut-off for these calls is given here.
Legend:
[1] = tested on: MCF7; experiment: Antiproliferative activity against human MCF7 cells at 1 uM by MTT assay; format: functional, cell-based
[2] = species: Oryctolagus cuniculus; experiment: Inhibition of Hsp90 in rabbit reticulocyte lysate assessed as inhibition of heat-denatured firefly luciferase renaturation at 10 uM relative to geldanamycin
How it was run: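 Rabbit reticulocyte lysate with an ATP-regenerating system (10 mM phosphocreatine, 1 mM ATP, 17.5 units creatine phosphokinase) was preincubated 20 min with compound in DMSO. Firefly luciferase (100 nM, pH 7.8 tricine buffer) was heat-denatured 8 min at 40 °C, then diluted 10-fold into the lysate and incubated at 28 °C. Luminescence was read in triplicate at 3 min and expressed as % of DMSO control.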

[3] = Cytotoxicity against in mouse 3T3-Y9/B12 cells at 10 uM; format: cell-based
How it was run: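 Mouse 3T3-Y9/B12 heat-shock reporter cells were plated at 20 000 cells/well and left to attach overnight. Compound was added at 10.0 µM in triplicate wells and incubated overnight. Treated wells were then examined by microscope for toxicity, recording whether any living cells remained.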

[4] = species: Mus musculus; experiment: Induction of heat shock response in mouse 3T3-Y9/B12 cells at 5 uM by fluorescence technique relative to geldanamycin; format: functional, cell-based
How it was run: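 3T3-Y9/B12 reporter cells were plated at 20 000 cells/well and attached overnight. Triplicate wells received compound at 5.0 µM, GDA positive control at 5.0 µM, or DMSO vehicle (≤0.1%). After overnight incubation, wells were rinsed and read in PBS by fluorescence (ex 485, em 525 nm). Signal was expressed as percentage of DMSO control, mean ± SD of triplicates, with three independent experiments.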

[5] = tested on: MCF7; experiment: Antiproliferative activity against human MCF7 cells by MTT assay; format: functional, cell-based
How it was run: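 MCF-7 cells were seeded at 2000 cells/well and dosed the next day with serial dilutions in triplicate. GDA was the positive control and DMSO vehicle the negative control. After 3 days at 37 °C under 5% CO2, MTT was added for 3 h in the dark. Medium was replaced with DMSO and absorbance read at 570 nm, minus 650 nm background.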

SMILES: C[C@H]1CCC[C@@H](O)CCCCCc2cc(O)cc(O)c2C(=O)O1 (stereo in doubt; 16)
- Activity [1]: inactive
- Activity [2]: Active

SMILES: COc1cc(O)c2c(c1)CC(=O)/C=C/C=C\[C@H]1O[C@@H]1C[C@@H](C)OC2=O [MONOMETHYL MONOCILLIN I]
- Activity [1]: inactive
- Activity [3]: Toxic
- Activity [4]: Active

SMILES: C[C@H]1CCCC(=O)CCCCCc2cc(O)cc(O)c2C(=O)O1 [ZEARALANONE]
- Activity [3]: Toxic

SMILES: C[C@H]1CCCC(=O)CCC/C=C/c2cc(O)cc(O)c2C(=O)O1 [ZEARALENONE]
- Activity [1]: inactive
- Activity [3]: Toxic
- Activity [2]: Active

SMILES: COc1cc(O)c2c(c1Cl)CC(=O)/C=C/C=C\[C@H]1O[C@@H]1C[C@@H](C)OC2=O [MONOMETHYL RADICICOL]
- Activity [3]: Toxic
- Activity [4]: Active
- IC50 [5]: 0.9 µM
- Activity [2]: Active

SMILES: C[C@@H]1C[C@H]2O[C@@H]2CCCCC(=O)Cc2cc(O)cc(O)c2C(=O)O1 [TETRAHYDROMONOCILLIN I]
- Activity [1]: inactive
- Activity [3]: Toxic
- Activity [4]: Active
- Activity [2]: Active

SMILES: C[C@@H]1C[C@H](O)CCCCCC(=O)Cc2c(Cl)c(O)cc(O)c2C(=O)O1 [HEXAHYDRORADICICOL]
- Activity [3]: Toxic

SMILES: C[C@@H]1C[C@H](O)CCCCCC(=O)Cc2cc(O)cc(O)c2C(=O)O1 [HEXAHYDROMONOCILLIN I]
- Activity [3]: Toxic

SMILES: C[C@@H]1C[C@H]2O[C@@H]2/C=C\C=C\C(=O)Cc2cc(O)cc(O)c2C(=O)O1 [MONOCILLIN I]
- Activity [3]: Toxic
- Activity [4]: Active
- IC50 [5]: 0.34 µM
- Activity [2]: Active

SMILES: COc1cc(OC)c2c(c1Cl)CC(=O)/C=C/C=C\[C@H]1O[C@@H]1C[C@@H](C)OC2=O [DIMETHYL RADICICOL]
- Activity [1]: inactive
- Activity [3]: Toxic
- Activity [4]: Active

SMILES: C[C@H]1CCC[C@@H](O)CCCCCc2cc(O)cc(O)c2C(=O)O1 (stereo in doubt; 14)
- Activity [1]: inactive
- Activity [2]: Active

SMILES: C[C@@H]1C[C@H]2O[C@@H]2CCCCC(=O)Cc2c(Cl)c(O)cc(O)c2C(=O)O1 [TETRAHYDRORADICICOL]
- Activity [3]: Toxic
- Activity [4]: Active
- IC50 [5]: 0.19 µM
- Activity [2]: Active

SMILES: C[C@H]1CCC[C@H](O)CCCCCc2cc(O)cc(O)c2C(=O)O1 [ZERANOL]
- Activity [3]: Toxic

SMILES: COc1cc2c(c(OC)c1)C(=O)O[C@H](C)C[C@H]1O[C@@H]1/C=C\C=C\C(=O)C2 [DIMETHYL MONOCILLIN I]
- Activity [3]: Toxic

SMILES: C[C@@H]1C[C@H]2O[C@@H]2/C=C\C=C\C(=O)Cc2c(Cl)c(O)cc(O)c2C(=O)O1 [RADICICOL]
- Activity [3]: Toxic
- Activity [4]: Active
- IC50 [5]: 0.03 µM
- Activity [2]: Active

Source: ChEMBL document CHEMBL1157241, “Search for Hsp90 inhibitors with potential anticancer activity: isolation and SAR studies of radicicol and monocillin I from two plant-associated fungi of the Sonoran desert” (J Nat Prod, 2006)
